According to ChEMBL document CHEMBL1122671, “Anticonvulsant activity of some 4-aminobenzamides” (J Med Chem, 1984):

Experiments:
Mus musculus [1] = assay: Anticonvulsant activity against MES (maximal electroshock) induced seizure in mice at 4 hr; f = No activity at 100 mg/kg.; assay type: functional, organism-based; design: dose 100 mg/kg
Procedure, shortened: (§1)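 Male Carworth Farms number-one mice received the compound ip in 30% polyethylene glycol 400. Doses were 30, 100 and 300 mg/kg, with 600 mg/kg in some cases. Maximal electroshock seizure protection was scored at 30 min and 4 h after dosing. Activity is coded by the lowest effective dose.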

Mus musculus [2] = assay: Anticonvulsant activity against scMet (subcutaneous metrazole) induced seizure in mice at 30 min; +++ = Indicates activity at 100 mg/kg.; assay type: functional, organism-based; design: dose 100 mg/kg
Mus musculus [3] = assay: Anticonvulsant activity against scMet (subcutaneous metrazole) induced seizure in mice at 4 hr; f = No activity at 100 mg/kg.; assay type: functional, organism-based; design: dose 100 mg/kg
Mus musculus [4] = assay: Anticonvulsant activity against MES (maximal electroshock) induced seizure in mice at 30 min; +++ = Activity at 100 mg/kg.; assay type: functional, organism-based; design: dose 100 mg/kg; procedure, shortened: as §1
Mus musculus [5] = assay: Evaluated for toxicity by using rotarod test at in mice 30 min; +++ = Indicates activity at 100 mg/kg.; assay type: organism-based; design: dose 100 mg/kg; details: in vivo, 0.5 h
Procedure, shortened: (§2)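 Neurotoxicity in male Carworth Farms number-one mice dosed ip in 30% PEG 400 at 30, 100, 300 and sometimes 600 mg/kg, tested 30 min or 4 h later. Mice placed on a 1-in. knurled rod rotating at 6 rpm; toxicity means failure to stay on the rod for 1 min. Scored by the lowest toxic dose; footnotes record loss of righting reflex or lethality.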

Mus musculus [6] = assay: Evaluated for toxicity by using rotarod test in mice at 4 hr; f = No activity at 100 mg/kg.; assay type: organism-based; design: dose 100 mg/kg; details: in vivo; procedure, shortened: as §2
[7] = (§3) Evaluation of neurologic deficit by rotarod procedure in mice; assay type: ADME, organism-based; details: mouse, in vivo
Procedure, shortened: (§4)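 Male Carworth Farms number-one mice were dosed ip (30% PEG 400 vehicle) and placed on a 1-in. knurled plastic rod rotating at 6 rpm. Neurotoxicity meant failure to stay on the rod for 1 min. TD50 was determined graphically.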

[8] = Protective index (PI) which is defined as the ratio of TD50 to the ED50 (MES).; assay type: functional
Procedure, shortened: (§5)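 Both values come from ip dosing in 30% PEG 400 to male Carworth Farms number-one mice and were derived by the graphical method.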

[9] = Protective index (PI) which is defined as the ratio of TD50 to the ED50 (ScMet).; assay type: functional; procedure, shortened: as §5
Mus musculus [10] = assay: Anticonvulsant activity against scMet (subcutaneous metrazole) induced seizure in mice at 30 min; +++ = Activity at 100 mg/kg.; assay type: functional, organism-based; design: dose 100 mg/kg
Mus musculus [11] = assay: Anticonvulsant activity against MES (maximal electroshock) induced seizure in mice at 4 hr; ++ = Activity at 300 mg/kg.; assay type: functional, organism-based; design: dose 300 mg/kg; procedure, shortened: as §1
Mus musculus [12] = assay: Anticonvulsant activity against scMet (subcutaneous metrazole) induced seizure in mice at 4 hr; - = No activity at 600 mg/kg.; assay type: functional, organism-based; design: dose 600 mg/kg
Procedure, shortened: (§6)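 Male Carworth Farms number-one mice dosed ip (30% PEG 400) at 30, 100, 300 and in some cases 600 mg/kg. Pentylenetetrazole 85 mg/kg given sc as a 0.5% solution in the posterior midline, at 30 min or 4 h. Protection means no clonic spasm of at least 5 s within 30 min. Scored by the lowest protective dose.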

Mus musculus [13] = assay: Evaluated for toxicity by using rotarod test at in mice 30 min; +++ = Activity at 100 mg/kg,*- Loss of righting reflex at less than 600 mg/kg; assay type: organism-based; details: in vivo, 0.5 h; procedure, shortened: as §2
Mus musculus [14] = assay: Evaluated for toxicity by using rotarod test in mice at 4 hr; ++ = Activity at 300 mg/kg.; assay type: organism-based; design: dose 300 mg/kg; details: in vivo; procedure, shortened: as §2
Mus musculus [15] = organism: Mus musculus; assay: as §3; assay type: functional; procedure, shortened: as §4
Mus musculus [16] = assay: Anticonvulsant activity against MES (maximal electroshock) induced seizure in mice at 4 hr; +++ = Activity at 100 mg/kg.; assay type: functional, organism-based; design: dose 100 mg/kg; procedure, shortened: as §1
Mus musculus [17] = assay: Anticonvulsant activity against scMet (subcutaneous metrazole) induced seizure in mice at 4 hr; - indicates no activity at 600 mg/kg.; assay type: functional, organism-based; design: dose 600 mg/kg; procedure, shortened: as §6
Mus musculus [18] = assay: Evaluated for toxicity by using rotarod test at in mice 30 min; ++ indicates activity at 300 mg/kg.; assay type: organism-based; design: dose 300 mg/kg; details: in vivo, 0.5 h; procedure, shortened: as §2
Mus musculus [19] = assay: Evaluated for toxicity by using rotarod test in mice at 4 hr; + indicates activity at 600 mg/kg.; assay type: organism-based; design: dose 600 mg/kg; details: in vivo; procedure, shortened: as §2
[20] = Evaluation of neurologic deficit by rotarod procedure in mice.; assay type: ADME, organism-based; details: mouse, in vivo; procedure, shortened: as §4
Mus musculus [21] = assay: Anticonvulsant activity against scMet (subcutaneous metrazole) induced seizure at dose 600 mg/kg in mice at 4 hr; - = No activity at 600 mg/kg.; assay type: functional, organism-based
Mus musculus [22] = assay: Anticonvulsant activity against scMet (subcutaneous metrazole) induced seizure at dose 300 mg/kg in mice at 30 min; ++ = Activity at 300 mg/kg.; assay type: functional, organism-based
Mus musculus [23] = assay: Anticonvulsant activity against MES (maximal electroshock) induced seizure at dose 600 mg/kg in mice at 30 min; - = No activity at 600 mg/kg.; assay type: functional, organism-based; procedure, shortened: as §1
Mus musculus [24] = assay: Anticonvulsant activity against MES (maximal electroshock) induced seizure at dose 600 mg/kg in mice at 4 hr; - = No activity at 600 mg/kg.; assay type: functional, organism-based; procedure, shortened: as §1
Mus musculus [25] = assay: Evaluated for toxicity by using rotarod test at dose 600 mg/kg in mice 30 min; - = No activity at 600 mg/kg.; assay type: organism-based; details: in vivo, 0.5 h; procedure, shortened: as §2
Mus musculus [26] = assay: Evaluated for toxicity by using rotarod test in mice at 4 hr; - = No activity at 600 mg/kg.; assay type: organism-based; design: dose 600 mg/kg; details: in vivo; procedure, shortened: as §2
Mus musculus [27] = assay: Anticonvulsant activity against MES (maximal electroshock) induced seizure in mice at 4 hr; Activity at 300 mg/kg.; assay type: functional, organism-based; design: dose 300 mg/kg; procedure, shortened: as §1
Mus musculus [28] = assay: Anticonvulsant activity against scMet (subcutaneous metrazole) induced seizure in mice at 30 min; ++ indicates activity at 300 mg/kg.; assay type: functional, organism-based; design: dose 300 mg/kg
Mus musculus [29] = assay: Anticonvulsant activity against scMet (subcutaneous metrazole) induced seizure in mice at 4 hr; ++ indicates activity at 300 mg/kg.; assay type: functional, organism-based; design: dose 300 mg/kg
Mus musculus [30] = assay: Anticonvulsant activity against MES (maximal electroshock) induced seizure in mice at 30 min; + indicates activity at 600 mg/kg.; assay type: functional, organism-based; design: dose 600 mg/kg
Procedure, shortened: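 Male Carworth Farms number-one mice; compounds in 30% polyethylene glycol 400, given ip at 30, 100 and 300 mg/kg, some also at 600 mg/kg. Maximal electroshock challenge at 30 min or 4 h after dosing. Scored by the lowest dose giving protection (++++ 30, +++ 100, ++ 300, + 600 mg/kg; - none at 600).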

Mus musculus [31] = assay: Evaluated for toxicity by using rotarod test in mice at 4 hr; ++ indicates activity at 300 mg/kg.; assay type: organism-based; design: dose 300 mg/kg; details: in vivo; procedure, shortened: as §2
Mus musculus [32] = assay: Anticonvulsant activity against scMet (subcutaneous metrazole) induced seizure in mice at 30 min; ++ = Activity at 300 mg/kg.; assay type: functional, organism-based; design: dose 300 mg/kg
Mus musculus [33] = assay: Anticonvulsant activity against scMet (subcutaneous metrazole) induced seizure in mice at 4 hr; + = Activity at 600 mg/kg.; assay type: functional, organism-based; design: dose 600 mg/kg
Mus musculus [34] = assay: Anticonvulsant activity against MES (maximal electroshock) induced seizure in mice at 30 min; ++ = Activity at 300 mg/kg.; assay type: functional, organism-based; design: dose 300 mg/kg; procedure, shortened: as §1
Mus musculus [35] = assay: Evaluated for toxicity by using rotarod test at in mice 30 min; + = Activity at 600 mg/kg.; assay type: organism-based; design: dose 600 mg/kg; details: in vivo, 0.5 h; procedure, shortened: as §2
Mus musculus [36] = assay: Evaluated for toxicity by using rotarod test in mice at 4 hr; + = Activity at 600 mg/kg.; assay type: organism-based; design: dose 600 mg/kg; details: in vivo; procedure, shortened: as §2

CCCCCNC(=O)c1ccc(N)cc1
Activity (Mus musculus [1]): No activity | Activity (Mus musculus [2]): Activity at 100 mg/kg | Activity (Mus musculus [3]): No activity | Activity (Mus musculus [4]): Activity at 100 mg/kg | Toxicity (Mus musculus [5]): activity at 100 mg/kg | Toxicity (Mus musculus [6]): No activity | TD50 [7]: 68.5 mg/kg | PI [8]: 1.6 | PI [9]: 1.2

Nc1ccc(C(=O)Nc2ccccc2)cc1
Activity (Mus musculus [10]): Activity at 100 mg/kg | Activity (Mus musculus [11]): Activity at 100 mg/kg | Activity (Mus musculus [12]): Not toxic | Toxicity (Mus musculus [13]): Activity at 100 mg/kg,*- Loss of righting reflex at < 600 mg/kg | Toxicity (Mus musculus [14]): Activity at 100 mg/kg,*- Loss of righting reflex at < 600 mg/kg | TD50 (Mus musculus [15]): 111 mg/kg | PI [8]: 2.2 | PI [9]: 1.9

Nc1ccc(C(=O)NC2CCCCC2)cc1
Activity (Mus musculus [10]): Activity at 100 mg/kg | Activity (Mus musculus [16]): Activity at 100 mg/kg | Activity (Mus musculus [4]): Activity at 100 mg/kg | Activity (Mus musculus [17]): Not toxic | Toxicity (Mus musculus [18]): activity at 300 mg/kg | Toxicity (Mus musculus [19]): activity at 300 mg/kg | TD50 [20]: 189 mg/kg | PI [8]: 2.8 | PI [9]: 1.5

NC(=O)c1ccc(N)cc1
Activity (Mus musculus [21]): Not toxic | Activity (Mus musculus [22]): Activity at 300 mg/kg | Activity (Mus musculus [23]): Not toxic | Activity (Mus musculus [24]): Not toxic | Toxicity (Mus musculus [25]): Not toxic | Toxicity (Mus musculus [26]): Not toxic

CC(CNC(=O)c1ccc(N)cc1)c1ccccc1 (stereo not given)
Activity (Mus musculus [27]): activity at 300 mg/kg | Activity (Mus musculus [28]): activity at 300 mg/kg | Activity (Mus musculus [29]): activity at 300 mg/kg | Activity (Mus musculus [30]): activity at 300 mg/kg | Toxicity (Mus musculus [18]): activity at 300 mg/kg | Toxicity (Mus musculus [31]): activity at 300 mg/kg

Nc1ccc(C(=O)NCCc2ccccc2)cc1
Activity (Mus musculus [32]): Activity at 300 mg/kg | Activity (Mus musculus [33]): Activity at 300 mg/kg | Activity (Mus musculus [11]): Activity at 300 mg/kg | Activity (Mus musculus [34]): Activity at 300 mg/kg | Toxicity (Mus musculus [35]): Activity at 600 mg/kg | Toxicity (Mus musculus [36]): Activity at 600 mg/kg

CCC1(c2ccccc2)C(=O)NC(=O)NC1=O [PHENOBARBITAL]
TD50 (Mus musculus [15]): 69 mg/kg
